Data taken from ChEMBL document CHEMBL1143872, “Design, synthesis, and preliminary evaluation of 4-(6-(3-nitroguanidino)hexanamido)pyrrolidine derivatives as potential iNOS inhibitors” (Bioorg Med Chem, 2008).

Molecular target: T1, Nitric oxide synthase, inducible (Mus musculus, UniProt P29477)
T1 sequence (P29477 whole entry): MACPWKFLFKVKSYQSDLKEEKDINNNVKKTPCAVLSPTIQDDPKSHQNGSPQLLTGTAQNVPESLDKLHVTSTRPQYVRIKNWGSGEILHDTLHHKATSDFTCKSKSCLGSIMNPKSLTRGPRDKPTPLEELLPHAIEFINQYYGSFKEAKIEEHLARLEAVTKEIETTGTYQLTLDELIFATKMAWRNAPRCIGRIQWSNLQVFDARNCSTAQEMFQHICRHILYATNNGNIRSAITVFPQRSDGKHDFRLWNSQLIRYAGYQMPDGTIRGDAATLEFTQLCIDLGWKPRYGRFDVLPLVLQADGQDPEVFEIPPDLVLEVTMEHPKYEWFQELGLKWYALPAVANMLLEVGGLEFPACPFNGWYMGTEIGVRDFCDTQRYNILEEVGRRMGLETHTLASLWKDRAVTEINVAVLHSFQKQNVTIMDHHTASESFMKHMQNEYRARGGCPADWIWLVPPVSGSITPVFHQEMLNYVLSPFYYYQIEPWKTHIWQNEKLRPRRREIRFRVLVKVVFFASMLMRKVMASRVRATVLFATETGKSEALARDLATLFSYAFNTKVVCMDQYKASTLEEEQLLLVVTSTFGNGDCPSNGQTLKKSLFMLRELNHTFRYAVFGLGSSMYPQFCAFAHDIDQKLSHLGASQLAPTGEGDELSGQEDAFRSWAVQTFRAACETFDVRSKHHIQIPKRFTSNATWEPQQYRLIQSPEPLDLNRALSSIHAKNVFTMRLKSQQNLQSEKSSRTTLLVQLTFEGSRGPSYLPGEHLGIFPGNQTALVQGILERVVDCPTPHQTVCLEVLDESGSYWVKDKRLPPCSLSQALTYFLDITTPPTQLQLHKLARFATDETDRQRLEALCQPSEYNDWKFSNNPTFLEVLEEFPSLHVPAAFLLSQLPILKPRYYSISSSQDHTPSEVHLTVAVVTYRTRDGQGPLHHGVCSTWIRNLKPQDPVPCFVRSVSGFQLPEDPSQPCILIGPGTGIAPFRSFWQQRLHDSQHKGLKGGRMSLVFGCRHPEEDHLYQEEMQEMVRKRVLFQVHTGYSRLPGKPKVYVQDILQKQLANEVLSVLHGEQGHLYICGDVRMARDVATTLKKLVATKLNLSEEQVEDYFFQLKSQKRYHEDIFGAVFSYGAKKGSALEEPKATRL
Test: Inhibition of inducible NOS mediated nitric oxide production in LPS-activated Kunming mouse macrophages
Procedure, shortened: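 Peritoneal exudate cells from female Kunming mice (18–22 g), elicited 2 d earlier by ip 3% starch (1 mL). Cells (10^6/well) precultured 4 h at 37 °C in DMEM with 5% FCS, then washed to keep the adherent macrophages (>95% by Giemsa). Stimulated with LPS 10 µg/mL plus graded compound for 20 h. Nitrite/nitrate measured after nitrate reductase conversion, read colorimetrically. Inhibition % calculated, IC50 read graphically. L-NNA positive control.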

Cc1ccc(NC(=O)[C@@H]2C[C@H](NC(=O)CCCCCNC(=N)N[N+](=O)[O-])CN2)cc1Cl
IC50: 2.5 µM

COc1ccc(NC(=O)[C@@H]2C[C@H](NC(=O)CCCCCNC(=N)N[N+](=O)[O-])CN2)cc1
IC50: 26.7 µM

N=C(NCCCCCC(=O)N[C@@H]1CN[C@H](C(=O)Nc2ccc(Cl)cc2)C1)N[N+](=O)[O-]
IC50: 80 µM

N=C(NCCCCCC(=O)N[C@@H]1CN[C@H](C(=O)Nc2ccc(F)cc2F)C1)N[N+](=O)[O-]
IC50: 139 µM

N=C(NCCCCCC(=O)N[C@@H]1CN[C@H](C(=O)Nc2ccc([N+](=O)[O-])cc2)C1)N[N+](=O)[O-]
IC50: 25 µM

N=C(NCCCCCC(=O)N[C@@H]1CN[C@H](C(=O)Nc2ccccc2Cl)C1)N[N+](=O)[O-]
IC50: 108 µM

N=C(NCCCCCC(=O)N[C@@H]1CN[C@H](C(=O)Nc2cc(Cl)cc(Cl)c2)C1)N[N+](=O)[O-]
IC50: 87.3 µM

N=C(NCCCCCC(=O)N[C@@H]1CN[C@H](C(=O)Nc2cccc([N+](=O)[O-])c2)C1)N[N+](=O)[O-]
IC50: 46 µM

N=C(NCCCCCC(=O)N[C@@H]1CN[C@H](C(=O)Nc2ccc(F)cc2)C1)N[N+](=O)[O-]
IC50: 87 µM

N=C(NCCCCCC(=O)N[C@@H]1CN[C@H](C(=O)Nc2ccc(Cl)cc2Cl)C1)N[N+](=O)[O-]
IC50: 15.5 µM

N=C(NCCCCCC(=O)N[C@@H]1CN[C@H](C(=O)NC2CCCCC2)C1)N[N+](=O)[O-]
IC50: 7.37 µM

N=C(NCCCCCC(=O)N[C@@H]1CN[C@H](C(=O)Nc2ccc(F)c(F)c2F)C1)N[N+](=O)[O-]
IC50: 36.2 µM

Cc1ccccc1NC(=O)[C@@H]1C[C@H](NC(=O)CCCCCNC(=N)N[N+](=O)[O-])CN1
IC50: 119 µM

N=C(NCCCCCC(=O)N[C@@H]1CN[C@H](C(=O)NCc2ccccc2)C1)N[N+](=O)[O-]
IC50: 43.5 µM

N=C(NCCCCCC(=O)N[C@@H]1CN[C@H](C(=O)Nc2ccc(F)c(F)c2)C1)N[N+](=O)[O-]
IC50: 2.68 µM

CCOc1ccc(NC(=O)[C@@H]2C[C@H](NC(=O)CCCCCNC(=N)N[N+](=O)[O-])CN2)cc1
IC50: 162 µM

N=C(NCCCCCC(=O)N[C@@H]1CN[C@H](C(=O)Nc2ccccc2F)C1)N[N+](=O)[O-]
IC50: 13.1 µM

Cc1ccc(NC(=O)[C@@H]2C[C@H](NC(=O)CCCCCNC(=N)N[N+](=O)[O-])CN2)c(C)c1
IC50: 120 µM

N=C(NCCCCCC(=O)N[C@@H]1CN[C@H](C(=O)Nc2ccccc2)C1)N[N+](=O)[O-]
IC50: 2.36 µM

Cc1cccc(NC(=O)[C@@H]2C[C@H](NC(=O)CCCCCNC(=N)N[N+](=O)[O-])CN2)c1
IC50: 120 µM

N=C(NCCCCCC(=O)N[C@@H]1CN[C@H](C(=O)Nc2ccc(Br)cc2)C1)N[N+](=O)[O-]
IC50: 74.6 µM

Cc1ccc(NC(=O)[C@@H]2C[C@H](NC(=O)CCCCCNC(=N)N[N+](=O)[O-])CN2)cc1
IC50: 123 µM

N=C(NCCC[C@H](N)C(=O)O)N[N+](=O)[O-] [NITROARGININE]
IC50: 14.7 µM

N=C(NCCCCCC(=O)N[C@@H]1CN[C@H](C(=O)Nc2cc(F)cc(F)c2)C1)N[N+](=O)[O-]
IC50: 11.7 µM

N=C(NCCCCCC(=O)N[C@@H]1CN[C@H](C(=O)Nc2cc(Cl)ccc2Cl)C1)N[N+](=O)[O-]
IC50: 105 µM

N=C(NCCCCCC(=O)N[C@@H]1CN[C@H](C(=O)Nc2cccc(Cl)c2)C1)N[N+](=O)[O-]
IC50: 13 µM
